The subject of test [1] is HCT-8. As to the kind of experiment: Cytotoxicity against human HCT8 cells assessed as inhibition of cell viability after 69 hrs by MTT assay. It counts as functional, cell-based. The note with it: HCT-8, 69 h.
For test [2], the system named is HepG2. Briefly: Cytotoxicity against human HepG2 cells assessed as cell growth inhibition after 72 hrs by alamar blue assay. It counts as functional, cell-based. The following applies: HepG2, 72 h. The method, boiled down:
(§1)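 Tumour lines and MRC-5 fibroblasts obtained from ATCC, cultured per ATCC guidelines and confirmed mycoplasma-free by staining. Viability read by Alamar blue after 72 h exposure. IC50 in μM with 95% confidence interval by nonlinear regression, from at least three independent experiments run in duplicate. Doxorubicin served as positive control.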

Test [3] relates to HL-60. As to the kind of experiment: Cytotoxicity against human HL60 cells assessed as cell growth inhibition after 72 hrs by alamar blue assay. Format: functional, cell-based. The following applies: HL-60, 72 h. The method, boiled down: as §1
In test [4] the test system is SF-295. As to the kind of experiment: Cytotoxicity against human SF295 cells assessed as inhibition of cell viability after 69 hrs by MTT assay. It counts as functional, cell-based. The following applies: SF-295, 69 h.
Test [5] concerns HCT-116. Briefly: Cytotoxicity against human HCT116 cells assessed as cell growth inhibition after 72 hrs by alamar blue assay. Format: functional, cell-based. The note with it: HCT-116, 72 h. The method, boiled down: as §1
In test [6] the test system is MCF7. As to the kind of experiment: Cytotoxicity against human MCF7 cells assessed as cell growth inhibition after 72 hrs by alamar blue assay. The following applies: MCF7, 72 h. It counts as functional, cell-based. In outline: as §1
In test [7] the test system is MRC5. As to the kind of experiment: Cytotoxicity against human MRC5 cells assessed as cell growth inhibition after 72 hrs by alamar blue assay. Format: cell-based. The note with it: MRC5, 72 h. In outline: as §1
For test [8], the system named is MDA-MB-435. Briefly: Cytotoxicity against human MDA-MB-435 cells assessed as inhibition of cell viability after 69 hrs by MTT assay. The following applies: MDA-MB-435, 69 h. It counts as functional, cell-based.

Regarding `COc1cc2c(cc1OC)[C@H](O)[C@@H]1c3c(cc4c(c3-2)OCO4)CC[N+]1(C)[O-]` (stereo not given in full), the IC50 was 1.9 µM in test [1]; over 10 µM in test [2]; 9.6 µM in test [3]; 1.6 µM in test [4]; 9.2 µM in test [5]; over 10 µM in test [6]. Also, the IC50 in test [7] was over 10 µM; in test [8] it was 7.3 µM.

On to `COc1ccc(OC)c(OC)c1` [1,2,4-TRIMETHOXYBENZENE], for which the IC50 in test [2], in test [3], in test [5], in test [6] and in test [7] was over 10 µM each time.

Consider `COc1cc2c(cc1OC)[C@H](O)[C@@H]1c3c(cc4c(c3-2)OCO4)CCN1C`, for which the IC50 was 1.4 µM in test [1]; 5 µM in test [2]; 4.8 µM in test [3]; 1.4 µM in test [4]; over 10 µM in test [5]; over 10 µM in test [6]. Besides, the values for the IC50 in test [7] and in test [8] were over 10 µM and 12.4 µM, respectively.

On to `COc1cc2c(=O)cc3c4c(cc5c(c4c2cc1OC)OCO5)CCN3C`, for which the IC50 in test [2], in test [3], in test [5], in test [6] and in test [7] was over 10 µM each time.

Regarding `COc1cc2c(cc1OC)[C@@H](O)[C@@H]1NCCc3cc4c(c-2c31)OCO4`, the IC50 in test [2] was 9.1 µM; in test [3], 2 µM; in test [5], 4 µM; in test [6], 10 µM; in test [7], over 10 µM.

As for `COc1ccc2c(c1)c(=O)cc1c3c(cc4c(c32)OCO4)CCN1C`, the IC50 in test [2], in test [3], in test [5], in test [6] and in test [7] was over 10 µM throughout.

For the molecule `COc1cc2c(cc1OC)-c1c3c(cc4ccnc(c14)C2=O)OCO3` [DICENTRINONE], the half-maximal inhibitory concentration (IC50) in test [2], in test [3], in test [5], in test [6] and in test [7] was over 10 µM each time.

Turning to `COc1cc2c(cc1OC)-c1c3c(cc4c1[C@H](C2)N(C)CC4)OCO3` [DICENTRINE], the half-inhibitory concentration (IC50) in test [2] is over 10 µM; in test [3], 3.7 µM; in test [5], 8.8 µM; in test [6], over 10 µM; in test [7], over 10 µM.

Turning to `COC1=C[C@@]23CCN(C)[C@@H](Cc4cc(O)c(OC)cc42)C3=CC1=O`, the IC50 in test [2], in test [3], in test [5], in test [6] and in test [7] was over 10 µM in each case.

As for `COc1cccc2c1C(=O)c1c(O)c3c(c(O)c1C2=O)C[C@@](O)(C(=O)CO)C[C@@H]3O[C@H]1C[C@H](N)[C@H](O)[C@H](C)O1` [DOXORUBICIN], the IC50 in test [2] stood at 0.04 µM; in test [3], 0.04 µM; in test [5], 0.3 µM; in test [7], 2.4 µM.

Values taken from ChEMBL document CHEMBL4334473, “Structure-Based Molecular Networking for the Target Discovery of Oxahomoaporphine and 8-Oxohomoaporphine Alkaloids from Duguetia surinamensis” (J Nat Prod, 2019).
